Assay results published in ChEMBL document CHEMBL1145632, “Sulfamoyl benzamides as novel CB2 cannabinoid receptor ligands” (Bioorg Med Chem Lett, 2008).
Active and inactive are the calls of the source.

Columns and labels:
[1] = species on record: Homo sapiens; experiment: Selectivity ratio of Ki for human cloned CB1 receptor to Ki for human cloned CB2 receptor
How it was run: (§1)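 Competition binding of 0.2–0.6 nM [3H]CP55940 to membranes from cells expressing cloned human CB1 or CB2 receptors. Buffer: 50 mM Tris-HCl pH 7.0, 5.0 mM MgCl2, 1.0 mM EGTA, 1.0 mg/mL fatty-acid-free BSA. Incubation was 120 min at 30 °C for CB1 and 60 min at room temperature for CB2. Samples were filtered and counted by scintillation. Nonspecific binding was set with 10 µM WIN55212-2. Ratio is Ki CB1/Ki CB2.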

[2] = molecular target: T1, Cannabinoid receptor 2 (Homo sapiens, UniProt P34972); experiment: Agonist activity at human cloned CB2 receptor by [35S]GTP-gamma-S binding assay; assay type: functional
T1 sequence (P34972 whole entry): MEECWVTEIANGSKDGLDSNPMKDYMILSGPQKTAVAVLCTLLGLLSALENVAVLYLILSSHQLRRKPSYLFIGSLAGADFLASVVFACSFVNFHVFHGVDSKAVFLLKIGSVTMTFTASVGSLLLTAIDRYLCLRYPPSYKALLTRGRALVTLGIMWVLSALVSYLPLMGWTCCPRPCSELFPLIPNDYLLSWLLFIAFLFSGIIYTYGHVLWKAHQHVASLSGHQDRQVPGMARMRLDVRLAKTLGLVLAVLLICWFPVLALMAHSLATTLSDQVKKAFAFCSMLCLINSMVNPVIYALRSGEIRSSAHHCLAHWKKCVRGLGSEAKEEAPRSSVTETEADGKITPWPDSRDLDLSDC
How it was run: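 Stimulation of [35S]GTPγS binding used 25 µg membrane protein from cells expressing cloned human CB2. Mix: 100–150 pM [35S]GTPγS, 150 mM NaCl, 45 mM MgCl2, 3 µM GDP, 0.4 mM DTT, 1.0 mM EGTA, 1 mg/mL fatty-acid-free BSA in 50 mM Tris-HCl pH 7.0. Incubation was 6 h at room temperature, read by scintillation. Stimulation over basal (no agonist) is expressed as % of 10 µM WIN55212-2.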

[3] = molecular target: T2, Cannabinoid receptor 1 (Homo sapiens, UniProt P21554); experiment: Agonist activity at human cloned CB1 receptor by [35S]GTPgammaS binding assay; assay type: functional
T2 sequence (P21554 whole entry): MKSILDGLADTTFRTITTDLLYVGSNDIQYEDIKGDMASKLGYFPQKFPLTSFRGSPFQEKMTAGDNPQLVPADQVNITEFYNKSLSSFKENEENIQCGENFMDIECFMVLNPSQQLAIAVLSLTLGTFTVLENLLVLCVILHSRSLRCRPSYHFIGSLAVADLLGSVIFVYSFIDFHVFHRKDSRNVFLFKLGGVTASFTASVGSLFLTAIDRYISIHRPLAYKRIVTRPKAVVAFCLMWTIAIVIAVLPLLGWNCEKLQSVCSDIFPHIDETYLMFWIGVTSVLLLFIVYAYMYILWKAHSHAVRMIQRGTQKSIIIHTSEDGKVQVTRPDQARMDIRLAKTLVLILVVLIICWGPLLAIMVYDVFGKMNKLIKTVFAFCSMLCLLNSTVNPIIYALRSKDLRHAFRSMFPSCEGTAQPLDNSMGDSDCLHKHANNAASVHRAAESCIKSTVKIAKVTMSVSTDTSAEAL

[4] = molecular target: T2, Cannabinoid receptor 1; experiment: Displacement of [3H]CP-55940 from human cloned CB1 receptor; how it was run: as §1
[5] = species on record: Homo sapiens; experiment: Selectivity ratio of EC50 for human cloned CB1 receptor to EC50 for human cloned CB2 receptor
[6] = molecular target: T1, Cannabinoid receptor 2; experiment: Displacement of [3H]CP-55940 from human cloned CB2 receptor; how it was run: as §1
[7] = test system: Rattus norvegicus; experiment: Antiallodynic effect in rat hind paw incision-induced nociception model at 100 mg/kg, ip; assay type: functional, organism-based; parameters: dose 100 mg/kg
[8] = test system: Rattus norvegicus; experiment: Antiallodynic effect in rat hind paw incision-induced nociception model at 10 mg/kg, ip; assay type: functional, organism-based; parameters: dose 10 mg/kg
How it was run: (§2)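 Rats with L5 spinal nerve ligation or hindpaw incision were dosed as stated. Read-out was paw-withdrawal threshold of the left hindpaw, reported as group mean ± SEM. Groups were compared by one-way ANOVA with protected t-test against the vehicle-treated surgery group.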

[9] = test system: Rattus norvegicus; experiment: Toxicity in rat assessed as induction of catalepsy at 6 mg/kg, ip; assay type: organism-based; parameters: dose 6 mg/kg, route intraperitoneal; settings: in vivo
[10] = test system: Rattus norvegicus; experiment: Reversal of nerve injury-induced tactile allodynia in rat L5 spinal nerve ligation-induced nociception model at 3 mg/kg, ip; assay type: functional, organism-based; parameters: dose 3 mg/kg; how it was run: as §2
[11] = test system: Rattus norvegicus; experiment: Antiallodynic effect in rat hind paw incision-induced nociception model at 30 mg/kg, ip; assay type: functional, organism-based; parameters: dose 30 mg/kg
[12] = test system: Rattus norvegicus; experiment: Toxicity in rat assessed as induction of catalepsy at 10 mg/kg, ip; assay type: organism-based; parameters: dose 10 mg/kg, route intraperitoneal; settings: in vivo
[13] = test system: Rattus norvegicus; experiment: Toxicity in rat assessed as behavioral side effects upto 10 mg/kg, ip; assay type: organism-based; parameters: dose 10 mg/kg, route intraperitoneal; settings: in vivo
[14] = test system: Rattus norvegicus; experiment: Reversal of nerve injury-induced tactile allodynia in rat L5 spinal nerve ligation-induced nociception model at 60 mg/kg, ip; assay type: functional, organism-based; parameters: dose 60 mg/kg; how it was run: as §2
[15] = test system: Rattus norvegicus; experiment: Antiallodynic effect in rat hind paw incision-induced nociception model at 3 mg/kg, sc; assay type: functional, organism-based; parameters: dose 3 mg/kg; how it was run: as §2
[16] = molecular target: T2, Cannabinoid receptor 1; experiment: Displacement of [3H]CP-55940 from human cloned CB1 receptor at 10 uM

Structure (SMILES)	Ratio Ki [1]	EC50 [2]	EC50 [3]	Ki [4]	Ratio EC50 [5]	Ki [6]	further results
Cc1ccc(C(=O)NC2C(C)CCCC2C)cc1S(=O)(=O)N1CCOCC1 (stereo not drawn)	5	44 nM	540 nM	470 nM	12	92 nM	–
CC(C)CNC(=O)c1ccc(Br)c(S(=O)(=O)N2CCCCC2)c1	> 2	–	–	> 1000 nM	–	410 nM	–
Cc1ccc(C(=O)NCC23CC4CC(CC(C4)C2)C3)cc1S(=O)(=O)N1CCOCC1	9	25 nM	210 nM	91 nM	8	10 nM	–
CC1(C)[C@H]2CC[C@](C)(C2)[C@@H]1NC(=O)c1ccc(Br)c(S(=O)(=O)N2CCCC2)c1	12	4.3 nM	220 nM	110 nM	51	9.4 nM	–
CC1(C)[C@H]2CC[C@](C)(C2)[C@@H]1NC(=O)c1ccc(Br)c(S(=O)(=O)N2CCOCC2)c1	25	8.8 nM	560 nM	89 nM	64	3.5 nM	–
Cc1ccc(C(=O)N[C@@H]2C(C)(C)[C@H]3CC[C@]2(C)C3)cc1S(=O)(=O)N1CCOCC1	31	4.6 nM	550 nM	130 nM	120	3.9 nM	Activity [7]: inactive; Activity [8]: Active; Activity [9]: Non-toxic; Activity [10]: Active; Activity [11]: inactive; Activity [12]: Non-toxic; Activity [13]: Non-toxic
Cc1ccc(C(=O)NC23CC4CC(CC(C4)C2)C3)cc1S(=O)(=O)N1CCOCC1	14	48 nM	570 nM	260 nM	12	19 nM	–
CC(C)(C)CNC(=O)c1ccc(Br)c(S(=O)(=O)N2CCCC2)c1	5	–	–	2000 nM	–	400 nM	–
Cc1ccc(C(=O)NC(C)C(C)(C)C)cc1S(=O)(=O)N1CCOCC1 (stereo not drawn)	9	125 nM	2400 nM	1300 nM	19	180 nM	–
Cc1ccc(C(=O)N[C@H]2C(C)(C)[C@H]3CC[C@]2(C)C3)cc1S(=O)(=O)N1CCOCC1	11	25 nM	880 nM	540 nM	35	48 nM	–
Cc1ccc(C(=O)NC(C)C23CC4CC(CC(C4)C2)C3)cc1S(=O)(=O)N1CCOCC1 (stereo not drawn)	5	9.3 nM	290 nM	77 nM	31	6.3 nM	–
NCC1(CC(=O)O)CCCCC1	–	–	–	–	–	–	Activity [14]: Active
Cc1ccc(C(=O)NC(C(C)(C)C)C(C)(C)C)cc1S(=O)(=O)N1CCOCC1	9	21 nM	920 nM	310 nM	44	34 nM	–
COc1cccc(CNC(=O)c2ccc(Br)c(S(=O)(=O)N3CCCCC3)c2)c1	7	–	–	1400 nM	–	200 nM	–
CC(C)CNC(=O)c1ccc(Br)c(S(=O)(=O)N(C)Cc2ccccc2)c1	> 3	–	–	> 1000 nM	–	340 nM	–
CC(C)(C)CNC(=O)c1ccc(Br)c(S(=O)(=O)N2CCOCC2)c1	3	–	–	1300 nM	–	450 nM	–
O=C(NCc1cccnc1)c1ccc(Br)c(S(=O)(=O)N2CCCCC2)c1	5	–	–	1800 nM	–	320 nM	–
CN1CC[C@]23c4c5ccc(O)c4O[C@H]2[C@@H](O)C=C[C@H]3[C@H]1C5	–	–	–	–	–	–	Activity [15]: Active
Cc1ccc(C(=O)NC2C3CC4CC(C3)CC2C4)cc1S(=O)(=O)N1CCOCC1 (stereo not drawn)	15	12 nM	270 nM	33 nM	23	5.6 nM	–
Cc1ccc(C(=O)N[C@H]2CC3CC[C@@]2(C)C3(C)C)cc1S(=O)(=O)N1CCOCC1	7	14 nM	210 nM	50 nM	15	8.1 nM	–
CN(Cc1ccccc1)S(=O)(=O)c1cc(C(=O)N[C@@H]2C(C)(C)[C@H]3CC[C@]2(C)C3)ccc1Br	> 100	–	–	> 1000 nM	–	11 nM	inhibition [16]: 33%
CN(Cc1ccccc1)S(=O)(=O)c1cc(C(=O)NCC(C)(C)C)ccc1Br	> 2	–	–	> 1000 nM	–	430 nM	–
CC1(C)[C@H]2CC[C@](C)(C2)[C@@H]1NC(=O)c1ccc(Br)c(S(=O)(=O)N2CCCCC2)c1	7	6.6 nM	280 nM	93 nM	42	13 nM	–
Cc1ccc(C(=O)NCC(C)(C)C)cc1S(=O)(=O)N1CCOCC1	> 3	1800 nM	> 1000 nM	> 1000 nM	–	390 nM	–
CC(C)(C)CNC(=O)c1ccc(Br)c(S(=O)(=O)N2CCCCC2)c1	13	–	–	1300 nM	–	100 nM	–
O=C(NCc1ccccc1)c1ccc(Br)c(S(=O)(=O)N2CCCCC2)c1	3	–	–	1100 nM	–	360 nM	–
